Data from ChEMBL document CHEMBL1127320, “Dual-action cephalosporins incorporating a 3'-tertiary-amine-linked quinolone” (J Med Chem, 1994).
≈ marks a conversion by molar mass, not a printed value.

Legend:
[1] = test system: Escherichia coli; test: In vitro minimum inhibitory concentration was measured against Escherichia coli ATCC 25922 strain.; format: functional
Method in brief: (§1)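 Streptococci were tested on brain heart infusion agar plus 20 units/mL catalase, Proteus on Mueller-Hinton with 3% agar, and others on Mueller-Hinton agar. Inocula were 100-fold-diluted overnight cultures, about 3 × 10^4 CFU/spot, read after overnight incubation at 36 °C.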

[2] = test system: Staphylococcus aureus; test: In vitro minimum inhibitory concentration was measured against Staphylococcus aureus 67-0 (Methicillin resistant) strain.; format: functional
[3] = test system: Escherichia coli; test: Minimum inhibitory concentration for DC2, a permeability mutant
Method in brief: as §1, with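 “MICs were determined by agar dilution with 2-fold dilutions giving final 128–0.0156 µg/mL, extended to 0.000977 µg/mL where needed. Streptococci” for “Streptococci”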

[4] = test system: Proteus vulgaris; test: In vitro minimum inhibitory concentration was measured against Proteus vulgaris 1028BC (beta lactamase producer) strain.; format: functional; method in brief: as §1
[5] = test system: Enterobacter cloacae; test: In vitro minimum inhibitory concentration was measured against Enterobacter cloacae 5699 strain.; format: functional
[6] = test system: Penicillin-binding protein 3 (Escherichia coli); test: Affinity for penicillin binding protein 3 of Escherichia coli UB1005 (DC0) was evaluated.; set-up: unit not given here
[7] = test system: Staphylococcus aureus; test: In vitro minimum inhibitory concentration was measured against Staphylococcus aureus 753 (Methicillin resistant) strain.; format: functional
[8] = test system: Proteus mirabilis; test: In vitro minimum inhibitory concentration was measured against Proteus mirabilis 90 strain.; format: functional; method in brief: as §1
[9] = target: T1, Penicillin-binding protein 1B (Escherichia coli K-12) (UniProt P02919); test: Affinity for penicillin binding protein 1b of Escherichia coli UB1005 (DC0) was evaluated.; set-up: unit not given here
T1 sequence (whole entry): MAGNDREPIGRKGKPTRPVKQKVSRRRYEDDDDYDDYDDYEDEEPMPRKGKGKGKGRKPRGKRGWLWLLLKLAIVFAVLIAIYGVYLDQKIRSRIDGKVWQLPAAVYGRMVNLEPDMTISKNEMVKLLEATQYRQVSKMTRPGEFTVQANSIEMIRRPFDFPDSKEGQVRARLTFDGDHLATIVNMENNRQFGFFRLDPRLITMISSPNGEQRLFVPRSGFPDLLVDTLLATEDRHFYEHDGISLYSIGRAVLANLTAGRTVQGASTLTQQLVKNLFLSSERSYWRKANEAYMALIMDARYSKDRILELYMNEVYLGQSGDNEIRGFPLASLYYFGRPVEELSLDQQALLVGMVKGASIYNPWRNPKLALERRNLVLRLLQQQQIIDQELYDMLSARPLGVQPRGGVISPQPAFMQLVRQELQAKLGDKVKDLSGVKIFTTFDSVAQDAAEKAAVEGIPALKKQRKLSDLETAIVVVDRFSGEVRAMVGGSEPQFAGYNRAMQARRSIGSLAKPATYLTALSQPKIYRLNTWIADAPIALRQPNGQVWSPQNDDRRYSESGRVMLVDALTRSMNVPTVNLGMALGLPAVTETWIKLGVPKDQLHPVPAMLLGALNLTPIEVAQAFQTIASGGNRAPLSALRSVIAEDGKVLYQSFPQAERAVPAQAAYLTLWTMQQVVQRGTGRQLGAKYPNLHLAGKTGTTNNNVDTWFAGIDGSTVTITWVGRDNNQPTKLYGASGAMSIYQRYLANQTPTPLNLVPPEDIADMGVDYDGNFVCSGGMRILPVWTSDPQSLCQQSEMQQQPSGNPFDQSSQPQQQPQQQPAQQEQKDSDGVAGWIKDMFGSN
Method in brief: (§2)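 Solubilised membranes from sonicated E. coli UB1005 served as the binding-protein source. Binding was read as inhibition of [14C]penicillin G binding.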

[10] = test system: Staphylococcus aureus; test: In vitro minimum inhibitory concentration was measured against Staphylococcus aureus smith strain.; format: functional
[11] = test system: Citrobacter freundii; test: In vitro minimum inhibitory concentration was measured against Citrobacter freundii BS-16 (beta lactamase producer) strain.; format: functional
Method in brief: as §1, with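 “MICs were determined by agar dilution with 2-fold dilutions giving final 128–0.0156 µg/mL, extended to 0.000977 µg/mL where needed. Streptococci” for “Streptococci”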

[12] = target: T2, Peptidoglycan D,D-transpeptidase MrdA (Escherichia coli K-12) (UniProt P0AD65); test: Affinity for penicillin binding protein 2 of Escherichia coli UB1005 (DC0) was evaluated.; set-up: unit not given here; method in brief: as §2
T2 sequence (whole entry): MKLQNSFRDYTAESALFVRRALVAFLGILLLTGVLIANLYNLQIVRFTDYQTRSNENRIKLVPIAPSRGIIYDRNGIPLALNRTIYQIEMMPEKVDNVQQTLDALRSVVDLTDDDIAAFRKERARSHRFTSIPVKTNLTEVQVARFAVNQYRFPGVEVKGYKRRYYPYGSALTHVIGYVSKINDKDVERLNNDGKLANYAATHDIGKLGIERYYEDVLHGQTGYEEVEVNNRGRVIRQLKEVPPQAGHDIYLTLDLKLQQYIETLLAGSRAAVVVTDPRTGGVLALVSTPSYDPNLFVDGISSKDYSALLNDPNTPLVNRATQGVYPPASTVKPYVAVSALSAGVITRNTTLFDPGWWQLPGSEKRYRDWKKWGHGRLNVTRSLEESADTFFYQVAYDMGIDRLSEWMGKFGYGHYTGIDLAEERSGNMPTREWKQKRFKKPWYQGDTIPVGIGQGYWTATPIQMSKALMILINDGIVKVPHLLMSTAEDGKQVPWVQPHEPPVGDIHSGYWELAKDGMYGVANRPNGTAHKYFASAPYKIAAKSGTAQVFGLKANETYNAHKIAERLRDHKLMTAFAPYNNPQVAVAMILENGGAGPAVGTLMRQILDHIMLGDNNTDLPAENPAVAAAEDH

[13] = test system: Klebsiella pneumoniae; test: In vitro minimum inhibitory concentration was measured against Klebsiella pneumoniae A strain.; format: functional; method in brief: as §1
[14] = test system: Pseudomonas aeruginosa; test: In vitro minimum inhibitory concentration was measured against Pseudomonas aeruginosa 18S/H strain.; format: functional; method in brief: as §1
[15] = test system: Pseudomonas aeruginosa; test: In vitro minimum inhibitory concentration was measured against Pseudomonas aeruginosa 8780 strain.; format: functional; method in brief: as §1
[16] = test system: Escherichia coli; test: In vitro minimum inhibitory concentration was measured against Escherichia coli 257 strain.; format: functional; method in brief: as §1
[17] = test system: Serratia marcescens; test: In vitro minimum inhibitory concentration was measured against Serratia marcescens 1071(beta lactamase producer) strain.; format: functional; method in brief: as §1
[18] = test system: Escherichia coli; test: Minimum inhibitory concentration against E. coli UB1005 (DC0)
[19] = target: T3, Penicillin-binding protein 1A (Escherichia coli K-12) (UniProt P02918); test: Affinity for penicillin binding protein 1a of Escherichia coli UB1005 (DC0) was evaluated.; set-up: unit not given here; method in brief: as §2
T3 sequence (whole entry): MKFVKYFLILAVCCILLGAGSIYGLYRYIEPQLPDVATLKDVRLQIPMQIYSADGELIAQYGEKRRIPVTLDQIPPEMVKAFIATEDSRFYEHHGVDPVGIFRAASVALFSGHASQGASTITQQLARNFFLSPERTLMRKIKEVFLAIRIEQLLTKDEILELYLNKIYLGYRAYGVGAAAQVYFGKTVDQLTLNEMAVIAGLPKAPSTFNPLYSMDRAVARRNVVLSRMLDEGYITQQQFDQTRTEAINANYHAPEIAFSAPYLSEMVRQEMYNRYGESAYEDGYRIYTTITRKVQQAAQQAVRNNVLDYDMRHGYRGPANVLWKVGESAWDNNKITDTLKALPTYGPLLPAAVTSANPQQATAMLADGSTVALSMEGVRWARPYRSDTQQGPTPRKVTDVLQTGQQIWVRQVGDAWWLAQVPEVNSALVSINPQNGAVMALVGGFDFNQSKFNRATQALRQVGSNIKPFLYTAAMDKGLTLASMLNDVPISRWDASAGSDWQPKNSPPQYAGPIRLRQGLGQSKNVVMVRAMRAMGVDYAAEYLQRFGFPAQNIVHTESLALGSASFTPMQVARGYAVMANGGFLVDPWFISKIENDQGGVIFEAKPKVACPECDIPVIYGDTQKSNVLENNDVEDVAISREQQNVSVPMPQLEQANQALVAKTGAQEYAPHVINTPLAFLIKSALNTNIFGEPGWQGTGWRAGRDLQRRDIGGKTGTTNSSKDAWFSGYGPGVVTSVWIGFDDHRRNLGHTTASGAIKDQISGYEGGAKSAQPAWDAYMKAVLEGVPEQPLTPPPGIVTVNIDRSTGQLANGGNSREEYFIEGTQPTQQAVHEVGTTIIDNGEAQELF

[20] = test system: Enterobacter cloacae; test: In vitro minimum inhibitory concentration was measured against Enterobacter cloacae p99 (beta lactamase producer) strain.; format: functional
[21] = test system: Streptococcus pneumoniae; test: In vitro minimum inhibitory concentration was measured against Streptococcus pneumoniae 6301 strain; format: functional; method in brief: as §1
[22] = test system: Enterococcus faecalis; test: In vitro minimum inhibitory concentration was measured against Enterococcus faecalis ATCC 29212 strain.; format: functional; method in brief: as §1
[23] = test system: Micrococcus luteus; test: In vitro minimum inhibitory concentration was measured against Micrococcus luteus ATCC 9341 strain.; format: functional; method in brief: as §1
[24] = test system: Escherichia coli; test: In vitro minimum inhibitory concentration was measured against Escherichia coli TEM-1 (Beta lactamase producer) strain.; format: functional; method in brief: as §1
[25] = test system: Streptococcus pyogenes; test: In vitro minimum inhibitory concentration was measured against Streptococcus pyogenes 4 strain.; format: functional; method in brief: as §1
[26] = Half life was measured as degradation by HPLC analysis.; format: ADME

SMILES	MIC [1] [µg/mL]	MIC [2] [µg/mL]	MIC [3] [µg/mL]	MIC [4] [µg/mL]	MIC [5] [µg/mL]	Binding affinity [6]	MIC [7] [µg/mL]	MIC [8] [µg/mL]	Binding affinity [9]	MIC [10] [µg/mL]	MIC [11] [µg/mL]	Binding affinity [12]	MIC [13] [µg/mL]	MIC [14] [µg/mL]	MIC [15] [µg/mL]	MIC [16] [µg/mL]	MIC [18] [µg/mL]	Binding affinity [19]	MIC [20] [µg/mL]	MIC [22] [µg/mL]	further results
CC(C)(O/N=C(\C(=O)N[C@@H]1C(=O)N2C(C(=O)O)=C(CN3CCN(c4cc5c(cc4F)c(=O)c(C(=O)O)cn5C4CC4)CC3)CS[C@H]12)c1csc(N)n1)C(=O)O	0.25 (≈ 0.313 µM)	16 (≈ 20 µM)	0.25 (≈ 0.313 µM)	1 (≈ 1.25 µM)	1 (≈ 1.25 µM)	2	8 (≈ 10 µM)	2 (≈ 2.5 µM)	100	8 (≈ 10 µM)	0.125 (≈ 0.156 µM)	100	0.5 (≈ 0.626 µM)	2 (≈ 2.5 µM)	8 (≈ 10 µM)	0.25 (≈ 0.313 µM)	4 (≈ 5.01 µM)	100	0.5 (≈ 0.626 µM)	8 (≈ 10 µM)	MIC [17]: 1 µg/mL (≈ 1.25 µM); MIC [21]: 0.25 µg/mL (≈ 0.313 µM); MIC [23]: 2 µg/mL (≈ 2.5 µM); MIC [24]: 0.5 µg/mL (≈ 0.626 µM); MIC [25]: 0.25 µg/mL (≈ 0.313 µM)
O=C(O)C1=C(CN2CCN(c3cc4c(cc3F)c(=O)c(C(=O)O)cn4C3CC3)CC2)CS[C@@H]2[C@H](NC(=O)C(C(=O)O)c3ccccc3)C(=O)N12 (stereo not given in full)	–	–	2 (≈ 2.83 µM)	–	–	100	–	–	> 100	–	0.063 (≈ 0.0893 µM)	> 100	–	–	–	–	4 (≈ 5.67 µM)	> 100	0.063 (≈ 0.0893 µM)	32 (≈ 45.3 µM)	half-life [26]: 228 h
Nc1nc(/C(=N/OCC(=O)O)C(=O)N[C@@H]2C(=O)N3C(C(=O)O)=C(CN4CCN(c5cc6c(cc5F)c(=O)c(C(=O)O)cn6C5CC5)CC4)CS[C@H]23)cs1	0.5 (≈ 0.649 µM)	32 (≈ 41.5 µM)	4 (≈ 5.19 µM)	1 (≈ 1.3 µM)	1 (≈ 1.3 µM)	2	8 (≈ 10.4 µM)	2 (≈ 2.59 µM)	> 100	8 (≈ 10.4 µM)	1 (≈ 1.3 µM)	> 100	1 (≈ 1.3 µM)	4 (≈ 5.19 µM)	8 (≈ 10.4 µM)	0.25 (≈ 0.324 µM)	2 (≈ 2.59 µM)	> 100	0.25 (≈ 0.324 µM)	16 (≈ 20.8 µM)	MIC [17]: 2 µg/mL (≈ 2.59 µM); MIC [21]: 0.25 µg/mL (≈ 0.324 µM); MIC [23]: 1 µg/mL (≈ 1.3 µM); MIC [24]: 0.5 µg/mL (≈ 0.649 µM); MIC [25]: 0.125 µg/mL (≈ 0.162 µM)
